Data from ChEMBL document CHEMBL1147590, “Synthesis and antitumor activity of s-tetrazine derivatives” (Bioorg Med Chem Lett, 2004).

Experiments:
A549 [1] = assay: Inhibitory concentration of compound against A-549 cell line; format: functional, cell-based; conditions: Homo sapiens
Procedure, shortened: (§1)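 A-549 tumour cell growth inhibition was measured in vitro by the SRB (sulforhodamine B) method.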

A549 [2] = assay: In vitro rate of inhibition of A-549 tumor cell growth at 10E-4 mol/L; format: functional, Homo sapiens; conditions: at 100 µM
A549 [3] = assay: In vitro rate of inhibition of A-549 tumor cell growth at 10E-5 mol/L; format: functional, Homo sapiens; conditions: at 10 µM
A549 [4] = assay: In vitro rate of inhibition of A-549 tumor cell growth at 10E-7 mol/L; format: functional, Homo sapiens; conditions: at 0.1 µM
A549 [5] = assay: In vitro rate of inhibition of A-549 tumor cell growth at 10E-8 mol/L; format: functional, Homo sapiens; conditions: at 0.01 µM
A549 [6] = assay: Rate of inhibition of A-549 tumor cell growth at a concentration of 0.0625 uM; format: functional, Homo sapiens; procedure, shortened: as §1
A549 [7] = assay: Rate of inhibition of A-549 tumor cell growth at a concentration of 0.125 uM; format: functional, Homo sapiens; procedure, shortened: as §1
A549 [8] = assay: Rate of inhibition of A-549 tumor cell growth at a concentration of 0.25 uM; format: functional, Homo sapiens; procedure, shortened: as §1
A549 [9] = assay: Rate of inhibition of A-549 tumor cell growth at a concentration of 0.5 uM; format: functional, Homo sapiens; procedure, shortened: as §1
A549 [10] = assay: Rate of inhibition of A-549 tumor cell growth at a concentration of 1 uM; format: functional, Homo sapiens; procedure, shortened: as §1
Bel-7402 [11] = assay: Inhibitory concentration of compound against Bel-7402 cell line; format: functional, cell-based; conditions: Homo sapiens
Bel-7402 [12] = assay: Rate of inhibition of Bel-7402 tumor cell growth at a concentration of 0.313 uM; format: functional, Homo sapiens
Bel-7402 [13] = assay: Rate of inhibition of Bel-7402 tumor cell growth at a concentration of 0.625 uM; format: functional, Homo sapiens
Bel-7402 [14] = assay: Rate of inhibition of Bel-7402 tumor cell growth at a concentration of 1.25 uM; format: functional, Homo sapiens
Bel-7402 [15] = assay: Rate of inhibition of Bel-7402 tumor cell growth at a concentration of 2.5 uM; format: functional, Homo sapiens
Bel-7402 [16] = assay: Rate of inhibition of Bel-7402 tumor cell growth at a concentration of 5.0 uM; format: functional, Homo sapiens
MCF7 [17] = assay: Rate of inhibition of MCF-7 tumor cell growth at a concentration of 0.25 uM; format: functional, Homo sapiens
MCF7 [18] = assay: Rate of inhibition of MCF-7 tumor cell growth at a concentration of 0.5 uM; format: functional, Homo sapiens
MCF7 [19] = assay: Rate of inhibition of MCF-7 tumor cell growth at a concentration of 1.0 uM; format: functional, Homo sapiens
MCF7 [20] = assay: Inhibitory concentration of compound against MCF-7 cell line; format: functional, cell-based; conditions: Homo sapiens
MCF7 [21] = assay: Rate of inhibition of MCF-7 tumor cell growth at a concentration of 0.125 uM; format: functional, Homo sapiens
P388 [22] = assay: Inhibitory concentration of compound against P388 tumor cell growth; format: functional, cell-based; conditions: Mus musculus
Procedure, shortened: (§2)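 P-388 tumour cell growth inhibition was read out in vitro by the MTT method.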

P388 [23] = assay: In vitro rate of inhibition of P388 tumor cell growth at 10E-5 mol/L; format: functional, Mus musculus; conditions: at 10 µM
P388 [24] = assay: In vitro rate of inhibition of P388 tumor cell growth at 10E-6 mol/L; format: functional, Mus musculus; conditions: at 1 µM
P388 [25] = assay: In vitro rate of inhibition of P388 tumor cell growth at 10E-7 mol/L; format: functional, Mus musculus; conditions: at 0.1 µM
P388 [26] = assay: In vitro rate of inhibition of P388 tumor cell growth at 10E-8 mol/L; format: functional, Mus musculus; conditions: at 0.01 µM
P388 [27] = assay: Rate of inhibition of P388 tumor cell growth at a concentration of 0.195 uM; format: functional, Mus musculus; procedure, shortened: as §2
P388 [28] = assay: Rate of inhibition of P388 tumor cell growth at a concentration of […] uM; format: functional, Mus musculus; procedure, shortened: as §2
P388 [29] = assay: Rate of inhibition of P388 tumor cell growth at a concentration of 0.781 uM; format: functional, Mus musculus; procedure, shortened: as §2
P388 [30] = assay: Rate of inhibition of P388 tumor cell growth at a concentration of 1.563 uM; format: functional, Mus musculus; procedure, shortened: as §2
P388 [31] = assay: Rate of inhibition of P388 tumor cell growth at a concentration of 3.125 uM; format: functional, Mus musculus; procedure, shortened: as §2
A549 [32] = assay: In vitro rate of inhibition of A-549 tumor cell growth at 10E-6 mol/L; format: functional, Homo sapiens; conditions: at 1 µM
P388 [33] = assay: In vitro rate of inhibition of P388 tumor cell growth at 10E-4 mol/L; format: functional, Mus musculus; conditions: at 100 µM

- IC50 (A549 [1]): 700 nM
- IC50 (Bel-7402 [11]): 600 nM
- IC50 (MCF7 [20]): 500 nM
- IC50 (P388 [22]): 600 nM
Compound: CC1=NN(C(=O)Nc2cccc(C)c2)C(C)=NN1C(=O)Nc1cccc(C)c1
- Rate of inhibition (A549 [2]): 84.8%
- Rate of inhibition (A549 [3]): 83.3%
- Rate of inhibition (A549 [4]): 81.8%
- Rate of inhibition (A549 [5]): 80.3%
- Rate of inhibition (A549 [6]): 0%
- Rate of inhibition (A549 [7]): 0%
- Rate of inhibition (A549 [8]): 0%
- Rate of inhibition (A549 [9]): 36.6%
- Rate of inhibition (A549 [10]): 93.6%
- Rate of inhibition (Bel-7402 [12]): 27.4%
- Rate of inhibition (Bel-7402 [13]): 54.2%
- Rate of inhibition (Bel-7402 [14]): 77.8%
- Rate of inhibition (Bel-7402 [15]): 89%
- Rate of inhibition (Bel-7402 [16]): 87.8%
- Rate of inhibition (MCF7 [17]): 35.7%
- Rate of inhibition (MCF7 [18]): 64.3%
- Rate of inhibition (MCF7 [19]): 71.2%
- Rate of inhibition (MCF7 [21]): 1.1%
- Rate of inhibition (P388 [23]): 96.8%
- Rate of inhibition (P388 [24]): 98.4%
- Rate of inhibition (P388 [25]): 96.8%
- Rate of inhibition (P388 [26]): 96.8%
- Rate of inhibition (P388 [27]): 2.3%
- Rate of inhibition (P388 [28]): 55.4%
- Rate of inhibition (P388 [29]): 83.1%
- Rate of inhibition (P388 [30]): 91.1%
- Rate of inhibition (P388 [31]): 97.3%
- Rate of inhibition (A549 [32]): 80.3%
- Rate of inhibition (P388 [33]): 96.8%
